# Data reported in ChEMBL document CHEMBL1141180, “Synthesis and antiviral activity of helioxanthin analogues” (J Med Chem, 2005).
# Tested on: Human alphaherpesvirus 1
# Assay: Effective concentration to inhibit 50% of herpes simplex virus type 1 replication in a cell culture model
# Assay type: functional, organism-based
# Details: not given
row,SMILES,EC50 [µM]
1,O=C(O)c1cc2ccc3c(c2c(-c2ccc4c(c2)OCO4)c1COCc1ccccc1)OCO3,> 25
2,O=C1c2cc3ccc4c(c3c(-c3ccc5c(c3)OCO5)c2C(=O)N1O)OCO4,> 30
3,O=c1[nH][nH]c(=O)c2c(-c3ccc4c(c3)OCO4)c3c4c(cc(Cl)c3cc12)OCO4,> 7
4,COC(=O)c1cc2ccc3c(c2c(-c2ccc4c(c2)OCO4)c1C(=O)OC)OCO3,> 50
5,O=C1OCc2c1cc1c(I)cc3c(c1c2-c1ccc2c(c1)OCO2)OCO3,> 25
6,O=c1[nH][nH]c(=O)c2c(-c3ccc4c(c3)OCO4)c3c4c(ccc3cc12)OCO4,1.4
7,O=C(O)c1cc2ccc3c(c2c(-c2ccc4c(c2)OCO4)c1C(=O)O)OCO3,> 50
8,CCOC(=O)c1c(C(=O)OCC)c(-c2ccc3c(c2)OCO3)c2c3c(ccc2c1OC)OCO3,> 50
9,NC(=O)c1cc2ccc3c(c2c(-c2ccc4c(c2)OCO4)c1C(=O)O)OCO3,0.15

# Tested on: Human alphaherpesvirus 2
# Assay: Effective concentration to inhibit 50% of herpes simplex virus type 2 replication in a cell culture model
# Assay type: functional, organism-based
# Details: not given
row,SMILES,EC50 [µM]
1,O=C(O)c1cc2ccc3c(c2c(-c2ccc4c(c2)OCO4)c1COCc1ccccc1)OCO3,> 25
2,O=C1c2cc3ccc4c(c3c(-c3ccc5c(c3)OCO5)c2C(=O)N1O)OCO4,> 30
3,O=c1[nH][nH]c(=O)c2c(-c3ccc4c(c3)OCO4)c3c4c(cc(Cl)c3cc12)OCO4,> 40
4,COC(=O)c1cc2ccc3c(c2c(-c2ccc4c(c2)OCO4)c1C(=O)OC)OCO3,> 50
5,O=C1OCc2c1cc1c(I)cc3c(c1c2-c1ccc2c(c1)OCO2)OCO3,> 25
6,O=c1[nH][nH]c(=O)c2c(-c3ccc4c(c3)OCO4)c3c4c(ccc3cc12)OCO4,1.4
7,O=C(O)c1cc2ccc3c(c2c(-c2ccc4c(c2)OCO4)c1C(=O)O)OCO3,> 50
8,CCOC(=O)c1c(C(=O)OCC)c(-c2ccc3c(c2)OCO3)c2c3c(ccc2c1OC)OCO3,> 50
9,NC(=O)c1cc2ccc3c(c2c(-c2ccc4c(c2)OCO4)c1C(=O)O)OCO3,< 0.1

# Tested on: Hepatitis B virus
# Assay: Effective concentration to inhibit 50% of hepatitis B virus replication in a cell culture model
# Assay type: functional, organism-based
# Details: not given
row,SMILES,EC50 [µM]
1,O=C(O)c1cc2ccc3c(c2c(-c2ccc4c(c2)OCO4)c1COCc1ccccc1)OCO3,> 10
2,O=C1c2cc3ccc4c(c3c(-c3ccc5c(c3)OCO5)c2C(=O)N1O)OCO4,> 10
3,O=c1[nH][nH]c(=O)c2c(-c3ccc4c(c3)OCO4)c3c4c(cc(Cl)c3cc12)OCO4,> 20
4,COC(=O)c1cc2ccc3c(c2c(-c2ccc4c(c2)OCO4)c1C(=O)OC)OCO3,> 20
5,O=C1OCc2c1cc1c(I)cc3c(c1c2-c1ccc2c(c1)OCO2)OCO3,> 20
6,O=c1[nH][nH]c(=O)c2c(-c3ccc4c(c3)OCO4)c3c4c(ccc3cc12)OCO4,0.03
7,O=C(O)c1cc2ccc3c(c2c(-c2ccc4c(c2)OCO4)c1C(=O)O)OCO3,> 10
8,CCOC(=O)c1c(C(=O)OCC)c(-c2ccc3c(c2)OCO3)c2c3c(ccc2c1OC)OCO3,> 20
9,NC(=O)c1cc2ccc3c(c2c(-c2ccc4c(c2)OCO4)c1C(=O)O)OCO3,0.8

# Tested on: Hepatitis C virus
# Assay: Effective concentration to inhibit 50% of hepatitis C virus replication in a cell culture model
# Assay type: functional, organism-based, Hepacivirus hominis
# Details: not given
# Method in brief: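 HCV replicon Huh-Luc/neo cells grown to confluence, then treated with varying drug concentrations in DMEM with 10% dFBS for 3 days. Medium was removed and cells lysed in passive lysis buffer, shaken 15 min at room temperature. Lysate was mixed with luciferase substrate and luminescence read immediately as the measure of replicon activity.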
row,SMILES,EC50 [µM]
1,O=C(O)c1cc2ccc3c(c2c(-c2ccc4c(c2)OCO4)c1COCc1ccccc1)OCO3,> 10
2,O=C1c2cc3ccc4c(c3c(-c3ccc5c(c3)OCO5)c2C(=O)N1O)OCO4,> 10
3,O=c1[nH][nH]c(=O)c2c(-c3ccc4c(c3)OCO4)c3c4c(cc(Cl)c3cc12)OCO4,10
4,COC(=O)c1cc2ccc3c(c2c(-c2ccc4c(c2)OCO4)c1C(=O)OC)OCO3,10
5,O=C1OCc2c1cc1c(I)cc3c(c1c2-c1ccc2c(c1)OCO2)OCO3,> 10
6,O=c1[nH][nH]c(=O)c2c(-c3ccc4c(c3)OCO4)c3c4c(ccc3cc12)OCO4,> 10
7,O=C(O)c1cc2ccc3c(c2c(-c2ccc4c(c2)OCO4)c1C(=O)O)OCO3,> 10
8,CCOC(=O)c1c(C(=O)OCC)c(-c2ccc3c(c2)OCO3)c2c3c(ccc2c1OC)OCO3,> 10
9,NC(=O)c1cc2ccc3c(c2c(-c2ccc4c(c2)OCO4)c1C(=O)O)OCO3,3

# Tested on: not listed separately
# Assay: Effective concentration to inhibit 50% of human immunodeficiency virus replication in a cell culture model
# Assay type: functional
# Details: not given
row,SMILES,EC50 [µM]
1,O=C(O)c1cc2ccc3c(c2c(-c2ccc4c(c2)OCO4)c1COCc1ccccc1)OCO3,> 48
2,O=C1c2cc3ccc4c(c3c(-c3ccc5c(c3)OCO5)c2C(=O)N1O)OCO4,> 16
3,O=c1[nH][nH]c(=O)c2c(-c3ccc4c(c3)OCO4)c3c4c(cc(Cl)c3cc12)OCO4,> 54
4,COC(=O)c1cc2ccc3c(c2c(-c2ccc4c(c2)OCO4)c1C(=O)OC)OCO3,> 28
5,O=C1OCc2c1cc1c(I)cc3c(c1c2-c1ccc2c(c1)OCO2)OCO3,> 80
6,O=c1[nH][nH]c(=O)c2c(-c3ccc4c(c3)OCO4)c3c4c(ccc3cc12)OCO4,2.7
7,O=C(O)c1cc2ccc3c(c2c(-c2ccc4c(c2)OCO4)c1C(=O)O)OCO3,> 100
8,CCOC(=O)c1c(C(=O)OCC)c(-c2ccc3c(c2)OCO3)c2c3c(ccc2c1OC)OCO3,> 24
9,NC(=O)c1cc2ccc3c(c2c(-c2ccc4c(c2)OCO4)c1C(=O)O)OCO3,> 5

# Tested on: Human gammaherpesvirus 4
# Assay: Effective concentration to inhibit 50% of epstein Barr virus replication in a cell culture model
# Assay type: functional, organism-based
# Details: not given
row,SMILES,EC50 [µM]
1,O=C(O)c1cc2ccc3c(c2c(-c2ccc4c(c2)OCO4)c1COCc1ccccc1)OCO3,> 20
2,O=C1c2cc3ccc4c(c3c(-c3ccc5c(c3)OCO5)c2C(=O)N1O)OCO4,> 5
3,O=c1[nH][nH]c(=O)c2c(-c3ccc4c(c3)OCO4)c3c4c(cc(Cl)c3cc12)OCO4,> 20
4,COC(=O)c1cc2ccc3c(c2c(-c2ccc4c(c2)OCO4)c1C(=O)OC)OCO3,> 20
5,O=C1OCc2c1cc1c(I)cc3c(c1c2-c1ccc2c(c1)OCO2)OCO3,> 10
6,O=c1[nH][nH]c(=O)c2c(-c3ccc4c(c3)OCO4)c3c4c(ccc3cc12)OCO4,> 25
7,O=C(O)c1cc2ccc3c(c2c(-c2ccc4c(c2)OCO4)c1C(=O)O)OCO3,> 20
8,CCOC(=O)c1c(C(=O)OCC)c(-c2ccc3c(c2)OCO3)c2c3c(ccc2c1OC)OCO3,> 20
9,NC(=O)c1cc2ccc3c(c2c(-c2ccc4c(c2)OCO4)c1C(=O)O)OCO3,9

# Tested on: not listed separately
# Assay: Effective concentration to inhibit 50% of cytomegalovirus (CMV) replication in a cell culture model
# Assay type: functional
# Details: not given
row,SMILES,EC50 [µM]
1,NC(=O)c1cc2ccc3c(c2c(-c2ccc4c(c2)OCO4)c1C(=O)O)OCO3,0.45

# Tested on: CCRF-CEM
# Assay: Cytotoxicity against CEM cell lines of human
# Assay type: functional
# Details: read-out: ID50 (the source's name)
row,SMILES,IC50 [µM]
1,O=C(O)c1cc2ccc3c(c2c(-c2ccc4c(c2)OCO4)c1COCc1ccccc1)OCO3,> 50
2,O=C1c2cc3ccc4c(c3c(-c3ccc5c(c3)OCO5)c2C(=O)N1O)OCO4,17
3,O=c1[nH][nH]c(=O)c2c(-c3ccc4c(c3)OCO4)c3c4c(cc(Cl)c3cc12)OCO4,38
4,COC(=O)c1cc2ccc3c(c2c(-c2ccc4c(c2)OCO4)c1C(=O)OC)OCO3,50
5,O=C1OCc2c1cc1c(I)cc3c(c1c2-c1ccc2c(c1)OCO2)OCO3,70
6,O=c1[nH][nH]c(=O)c2c(-c3ccc4c(c3)OCO4)c3c4c(ccc3cc12)OCO4,50
7,O=C(O)c1cc2ccc3c(c2c(-c2ccc4c(c2)OCO4)c1C(=O)O)OCO3,> 100
8,CCOC(=O)c1c(C(=O)OCC)c(-c2ccc3c(c2)OCO3)c2c3c(ccc2c1OC)OCO3,> 100
9,NC(=O)c1cc2ccc3c(c2c(-c2ccc4c(c2)OCO4)c1C(=O)O)OCO3,8.4

# Tested on: MT2
# Assay: Cytotoxicity against MT-2 cell lines of human
# Assay type: functional
# Details: read-out: ID50 (the source's name)
row,SMILES,IC50 [µM]
1,O=C(O)c1cc2ccc3c(c2c(-c2ccc4c(c2)OCO4)c1COCc1ccccc1)OCO3,48
2,O=C1c2cc3ccc4c(c3c(-c3ccc5c(c3)OCO5)c2C(=O)N1O)OCO4,16
3,O=c1[nH][nH]c(=O)c2c(-c3ccc4c(c3)OCO4)c3c4c(cc(Cl)c3cc12)OCO4,54
4,COC(=O)c1cc2ccc3c(c2c(-c2ccc4c(c2)OCO4)c1C(=O)OC)OCO3,28
5,O=C1OCc2c1cc1c(I)cc3c(c1c2-c1ccc2c(c1)OCO2)OCO3,80
6,O=c1[nH][nH]c(=O)c2c(-c3ccc4c(c3)OCO4)c3c4c(ccc3cc12)OCO4,16
7,O=C(O)c1cc2ccc3c(c2c(-c2ccc4c(c2)OCO4)c1C(=O)O)OCO3,> 100
8,CCOC(=O)c1c(C(=O)OCC)c(-c2ccc3c(c2)OCO3)c2c3c(ccc2c1OC)OCO3,24
9,NC(=O)c1cc2ccc3c(c2c(-c2ccc4c(c2)OCO4)c1C(=O)O)OCO3,5
